CHOP UPR activ: activators of apoptotic arm of unfolded protein response (CHOP) | AID 449763 | 0.34% of 330,000 active | CHO-CHOP luciferase reporter, UPR activation, luminescence; percent of tunicamycin response over DMSO baseline | activation, % at 10 µM;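 active = at 10 µM dose, activation of 40% or more, normalized to positive control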;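 also: 100% = tunicamycin at 10 µg/mL and 0% = DMSO alone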
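assay system = CHO CHOP reporter cells | amount = 500 CHO-CHOP cells per well | buffer or medium = F12 with 10% FBS | incubation = 16-18 h cell attachment, then 6 h compound exposure, 37 °C | detection = luminescence read with Steady-Glo | read-out = percent activation relative to tunicamycin control | controls = tunicamycin high control, DMSO low control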
UPR XBP1 act: adaptive UPR (XBP1) activation | CHO-XBP1 luciferase reporter, IRE1-XBP1 UPR activation, luminescence; percent of tunicamycin response, DMSO as zero | activation, % at 20 µM | 0.33% of 330,000 active | AID 463104;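 active = versus positive control, 20 µM dose yields 30% or more activation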;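 also: 100% = tunicamycin at 10 µg/mL and 0% = DMSO only wells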
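Material: CHO-XBP1 cells stably carrying IRE1-XBP1-driven luciferase reporter / Amount: 1000 cells per well / Compound: 20 µM, 1% DMSO / Times: 6 h treatment, 37 °C / Detection: luciferase luminescence / Measure: % activation of reporter signal versus tunicamycin and DMSO controls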
Bfl-1 A1 inh: inhibitors of the anti-apoptotic protein A1, read as caspase activation; MEF A1-2A-BIM cells, Caspase-Glo 3/7 luminescence, 3 h; percent of clofoctol response, vehicle zero; caspase activation, % (concentration not given with the values); 0.066% of 330,000 active;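 active = over half of replicate activation scores above 10%, or exactly half above 10 with the replicate mean above 10; inconclusive = replicate mean below 10 yet half the replicates above 10; inactive = over half of replicates below 10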
CHOP inh: inhibitors of CHOP induction in ER stress response; CHO-K1 CHOP-promoter luciferase, tunicamycin-induced, 15-18 h; inhibition, % at 10 µM; 3.8% of 220,000 active; AID 2732;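 active = compounds that reduced the stress-induced luciferase reporter signal by more than about 70% of percent inhibition, limit read from the data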;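 also: 0% = tunicamycin plus vehicle and 100% = wells without tunicamycin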
CHOP confirm: confirmation of CHOP induction inhibitors. CHO-CHOP promoter luciferase reporter, tunicamycin-induced, luminescence. shares compounds with CHOP inh. 45% of 2,100 active. AID 504437. inhibition, % at 10 µM;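 active = mean of three repeat readings of reporter signal inhibition above a set limit, cut at about 70% in these data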;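 also: 0% = tunicamycin plus vehicle and 100% = wells lacking tunicamycin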
* marks the source's active call; other numbers are inactive results; ? = inconclusive; / = not tested or not shown. The full list was thinned out, with hits kept by preference.

SMILES | CHOP UPR activ | UPR XBP1 act | Bfl-1 A1 inh | CHOP inh | CHOP confirm
Oc1cccc(C2c3[nH]c4ccccc4c3CCN2Cc2ccc3c(c2)CCO3)c1 (configuration not stated) | 0 | 7 | ? | 106* | 10
COc1cc(S(=O)(=O)Nc2ccccc2)ccc1N=Cc1c(C)[nH]n(-c2ccc(C)cc2)c1=O | 2 | 1 | 0 | 49 | /
C=CCOc1c(Cl)cc(CNc2ccc3[nH]c(=O)[nH]c3c2)cc1OC | 4 | 4 | 0 | -3 | /
CCOC(=O)C1CCN(C(=S)Nc2cc(C)ccc2C)CC1 | 1 | -3 | -2 | -9 | /
CC(C)c1ccc(O)c(NC(=S)NC(=O)CCc2ccccc2)c1 | 0 | -1 | 0 | 106* | 110*
CCn1c(=O)c(C(=O)Nc2ncccc2O)c(O)c2ccccc21 | 3 | -4 | 1 | / | /
Cc1cc(NC(C)c2ccccc2)n2ncc(-c3ccccc3)c2n1 (configuration not stated) | 5 | 2 | ? | / | /
COc1cccc(CN(C)C(=O)c2cc(S(=O)(=O)N3CCCCCC3)ccc2OC)c1 | 4 | -1 | 1 | / | /
COc1ccc(/C=C/C(=O)NC(=S)NNC(=O)c2cccnc2)cc1 | 0 | -3 | 1 | 98* | 77*
CCOC(=O)c1c(NC(=O)CC2Nc3ccccc3NC2=O)sc(C)c1C (configuration not stated) | 1 | -1 | 2 | 63 | /
Cc1ccc(C)c(NC(=O)CN(C)C(=O)C2COc3ccccc3O2)c1 (configuration not stated) | 0 | -1 | 2 | / | /
O=C(CCN1C(=O)/C(=C/C=C/c2ccccc2)SC1=S)Nc1cccnc1 | 23 | 18 | 0 | 102* | 30
CCCCn1c(SCc2nc(N)nc(N3CCCCC3)n2)nc2c1c(=O)n(C)c(=O)n2C | -1 | 0 | 0 | 98* | 20
CCN(C[C@H]1N[C@@](C)(C(=O)OC)[C@H]2C(=O)N(Cc3ccccc3)C(=O)[C@@H]12)C(=O)NC(C)C | 0 | -2 | 1 | / | /
Cc1ccc(C(=C2C3C=CC2C2C(=O)NC(=O)C32)c2ccc(C)cc2)cc1 (configuration not stated) | 0 | -2 | 0 | 108* | 14
Cc1cc(NC(=O)C2CCCCC2)n(-c2nc3ccccc3[nH]2)n1 | 1 | 5 | 0 | 102* | 40
Cc1ccc2cc(CN(Cc3ccccc3)Cc3nnnn3C3CCCC3)c(=O)[nH]c2c1 | 1 | -6 | 0 | 47 | /
Cc1cc(Cl)n2c(nc3cc(F)c(F)cc32)c1C#N | / | / | / | 105* | 124*
COc1ccc(N=CC2=C(O)c3ccccc3C2=O)c(OC)c1 | -9 | -11 | 0 | 100* | 133*
Cc1cccc(N2CCN(C(=O)Cn3nc(C)n4cccc4c3=O)CC2C)c1 (configuration not stated) | -2 | 0 | 0 | / | /
COc1ccc(N2CCN(C(=O)C(NC(=O)c3c(F)cccc3F)C(C)C)CC2)cc1 (configuration not stated) | -1 | -4 | / | / | /
Clc1ccc(-c2csc(N/N=C/c3cccnc3)n2)c(Cl)c1 | 0 | 2 | -1 | 98* | 87*
CS/C(=N/S(=O)(=O)c1ccc(C)cc1)c1ccccc1 | -1 | -3 | 2 | 37 | /
Cc1cc(C)c2nc(-c3ccccn3)cc(C(=O)NCc3ccc(S(N)(=O)=O)cc3)c2c1 | -1 | -2 | 2 | 2 | /
Cc1nnc(SCC(=O)Nc2ccccc2F)n1Cc1ccco1 | 2 | -1 | 2 | -10 | /
SMILES | CHOP UPR activ | UPR XBP1 act | Bfl-1 A1 inh | CHOP inh | CHOP confirm
O=C(N/N=C/c1cccc2nccnc12)c1ccccc1O | 0 | 6 | -1 | 42 | /
Cc1cc2c(n1-c1ccc(Br)cc1)CC(C)(C)CC2=O | 0 | 0 | 0 | 15 | /
COc1ccc(NCC(O)COc2ccc(C(C)(C)C)cc2)cc1 (configuration not stated) | -1 | 5 | -1 | 104* | 57
C#CC(=O)N(c1ccc(OC)c(OC)c1)C(C(=O)NC1CCCC1)c1cccs1 (configuration not stated) | -9 | -9 | 3 | 109* | 122*
Cc1cc(S(=O)(=O)Nc2ccc3ccccc3c2)c(C)s1 | -2 | -1 | 0 | 111* | 52
COC(=O)c1cc2c(ccn2-c2ccc(F)cc2)n1CC(C)C | 0 | 5 | 0 | 23 | /
O=C(c1ccc(COc2ccc(Cl)cc2)o1)N1N=C(C(F)F)CC1(O)C(F)F (configuration not stated) | -1 | -2 | 0 | 109* | 130*
CC1=C/C(=N\OS(=O)(=O)c2ccccc2)C(C)=CC1=O | -11 | -6 | 17* | 111* | 128*
Cc1cccnc1NC(=O)c1c(O)c2ccccc2n(C)c1=O | 2 | -1 | 0 | 98* | 100*
CC1=CCC[C@@H]2[C@@](C)(CC/C(C)=C/C(=O)O)[C@H](C)CC[C@@]12C | 1 | -1 | 1 | 99* | 112*
CCOC(=O)c1ccc(Nc2ccc(-c3ccc(OC)c(OC)c3)nn2)cc1 | 3 | 7 | 0 | 102* | 13
CCSc1nnc(NC(=O)C2CC2c2ccccc2)s1 (configuration not stated) | 3 | -1 | -1 | 102* | -64
Nn1c(Nc2ccccc2)nc2sc3c(c2c1=O)CCC3 | / | / | / | 96* | 45
CN(C)/C=C1/N=C(c2ccccc2)OC1=O | 6 | 0 | 0 | 0 | /
CCc1ccc(OCC(=O)NC(NC(=S)Nc2ccccc2)C(Cl)(Cl)Cl)cc1 (configuration not stated) | 4 | 0 | -1 | 105* | 105*
CC(C)COC(=O)/C(C#N)=C/c1c[nH]c2ccccc12 | 4 | 6 | -2 | 101* | -22
Cc1ccnc2nc(C(=O)OCC(=O)N3CCc4ccccc43)nn12 | -2 | -3 | 1 | 6 | /
Cc1ccccc1/C=N/n1c(-c2cc(-c3ccccc3)n[nH]2)n[nH]c1=S | 1 | -2 | 0 | 104* | 57
COc1cccc(NC(=O)CSc2nnc(-c3cc(C)n(-c4ccccc4)c3C)o2)c1 | -8 | -4 | 1 | 98* | 85*
Cc1cc(C)c2c(c1)/C(=N/NS(=O)(=O)c1ccc(Br)cc1)CCC2 | 1 | 0 | 0 | 106* | 82*
FC(F)(F)c1ccc(/C=N/NC(=S)NC2CCCCC2)cc1 | -1 | -1 | 0 | 106* | 108*
CC(C)c1ccc(/C=N/NC(=O)c2ccccn2)cc1 | -7 | -9 | -7 | 27 | /
CCCCc1c(C)nn(-c2nnc3c4ccccc4n(CC)c3n2)c1C | 3 | 29 | 0 | 105* | 99*
Cc1scc(-c2n[nH]c(=S)n2C(C)c2ccccc2)c1C (configuration not stated) | 0 | 1 | -1 | 25 | /
Cc1cccc(/C=C/c2nc3ccccc3c(=O)[nH]2)c1 | 4 | 3 | -9 | 102* | 121*

Bioassay records: PubChem BioAssay, several laboratories
